Source: ChEMBL document CHEMBL4371031, “In Vitro Antiviral Activity of New Oxazoline Derivatives as Potent Poliovirus Inhibitors” (J Med Chem, 2019)

How the values were obtained:
Poliovirus 3 [1] = test: Antiviral activity against Poliovirus Sabin 3 infected in human HeLa cells assessed as reduction in virus-induced cytopathic effect after 72 hrs by crystal violet staining-based assay; assay type: functional, organism-based; conditions: Enterovirus C
Method in brief: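 HeLa cells grown in MEM-10% FBS, seeded at 2x10^5 cells/mL in MEM-2% FBS and held 24 h at 37°C, 5% CO2. Compound and virus were cross-titrated together on the cells starting at 10 µM compound, in 0.5 log10 steps, duplicate wells, three replicate tests per virus. Incubated 72 h at 37°C, stained with crystal violet, A590 read. EC50 from four-parameter fit.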

Poliovirus 1 [2] = test: Antiviral activity against Human poliovirus 1 10689 infected in human HeLa cells assessed as reduction in virus-induced cytopathic effect after 72 hrs by crystal violet staining-based assay; assay type: functional, organism-based; conditions: Enterovirus C, 10689, HeLa
Method in brief: (§1)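 HeLa cells grown in MEM-10% FBS, seeded at 2x10^5 cells/mL in MEM-2% FBS and preincubated 24 h at 37°C, 5% CO2. Compound and virus were cross-titrated […] compound in 0.5 log10 steps (7-point curves), with duplicate wells and three replicate tests per virus. After 72 h at 37°C, cells were crystal violet stained and read at 590 nm. EC50 came from a four-parameter fit; if all virus dilutions gave >80% monolayer destruction, the value was […].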

Poliovirus 1 [3] = test: Antiviral activity against Human poliovirus 1 10690 infected in human HeLa cells assessed as reduction in virus-induced cytopathic effect after 72 hrs by crystal violet staining-based assay; assay type: functional, organism-based; conditions: Enterovirus C, 10690, HeLa; method in brief: as §1
Poliovirus 1 [4] = test: Antiviral activity against Human poliovirus 1 10692 infected in human HeLa cells assessed as reduction in virus-induced cytopathic effect after 72 hrs by crystal violet staining-based assay; assay type: functional, organism-based; conditions: Enterovirus C, 10692, HeLa; method in brief: as §1
Poliovirus 1 [5] = test: Antiviral activity against Human poliovirus 1 10694 infected in human HeLa cells assessed as reduction in virus-induced cytopathic effect after 72 hrs by crystal violet staining-based assay; assay type: functional, organism-based; conditions: Enterovirus C, 10694, HeLa; method in brief: as §1
Poliovirus 1 [6] = test: Antiviral activity against Human poliovirus 1 10695 infected in human HeLa cells assessed as reduction in virus-induced cytopathic effect after 72 hrs by crystal violet staining-based assay; assay type: functional, organism-based; conditions: Enterovirus C, 10695, HeLa; method in brief: as §1
Poliovirus 1 [7] = test: Antiviral activity against Human poliovirus 1 10222 infected in human HeLa cells assessed as reduction in virus-induced cytopathic effect after 72 hrs by crystal violet staining-based assay; assay type: functional, organism-based; conditions: Enterovirus C, 10222, HeLa; method in brief: as §1
Poliovirus 1 [8] = test: Antiviral activity against Human poliovirus 1 10223 infected in human HeLa cells assessed as reduction in virus-induced cytopathic effect after 72 hrs by crystal violet staining-based assay; assay type: functional, organism-based; conditions: Enterovirus C, 10223, HeLa; method in brief: as §1
Poliovirus 1 [9] = test: Antiviral activity against Human poliovirus 1 10225 infected in human HeLa cells assessed as reduction in virus-induced cytopathic effect after 72 hrs by crystal violet staining-based assay; assay type: functional, organism-based; conditions: Enterovirus C, 10225, HeLa; method in brief: as §1
Poliovirus 1 [10] = test: Antiviral activity against Human poliovirus 1 10235 infected in human HeLa cells assessed as reduction in virus-induced cytopathic effect after 72 hrs by crystal violet staining-based assay; assay type: functional, organism-based; conditions: Enterovirus C, 10235, HeLa; method in brief: as §1
Poliovirus 1 [11] = test: Antiviral activity against Human poliovirus 1 10237 infected in human HeLa cells assessed as reduction in virus-induced cytopathic effect after 72 hrs by crystal violet staining-based assay; assay type: functional, organism-based; conditions: Enterovirus C, 10237, HeLa; method in brief: as §1
Poliovirus 1 [12] = test: Antiviral activity against Human poliovirus 1 10238 infected in human HeLa cells assessed as reduction in virus-induced cytopathic effect after 72 hrs by crystal violet staining-based assay; assay type: functional, organism-based; conditions: Enterovirus C, 10238, HeLa; method in brief: as §1
Poliovirus 1 [13] = test: Antiviral activity against Human poliovirus 1 10239 infected in human HeLa cells assessed as reduction in virus-induced cytopathic effect after 72 hrs by crystal violet staining-based assay; assay type: functional, organism-based; conditions: Enterovirus C, 10239, HeLa; method in brief: as §1
Poliovirus 1 [14] = test: Antiviral activity against Human poliovirus 1 10240 infected in human HeLa cells assessed as reduction in virus-induced cytopathic effect after 72 hrs by crystal violet staining-based assay; assay type: functional, organism-based; conditions: Enterovirus C, 10240, HeLa; method in brief: as §1
Poliovirus 1 [15] = test: Antiviral activity against Human poliovirus 1 10241 infected in human HeLa cells assessed as reduction in virus-induced cytopathic effect after 72 hrs by crystal violet staining-based assay; assay type: functional, organism-based; conditions: Enterovirus C, 10241, HeLa; method in brief: as §1
Poliovirus 1 [16] = test: Antiviral activity against Human poliovirus 1 10242 infected in human HeLa cells assessed as reduction in virus-induced cytopathic effect after 72 hrs by crystal violet staining-based assay; assay type: functional, organism-based; conditions: Enterovirus C, 10242, HeLa; method in brief: as §1
Poliovirus 2 [17] = test: Antiviral activity against Human poliovirus 2 10219 infected in human HeLa cells assessed as reduction in virus-induced cytopathic effect after 72 hrs by crystal violet staining-based assay; assay type: functional, organism-based; conditions: Enterovirus C, 10219, HeLa; method in brief: as §1
Poliovirus 2 [18] = test: Antiviral activity against Human poliovirus 2 10220 infected in human HeLa cells assessed as reduction in virus-induced cytopathic effect after 72 hrs by crystal violet staining-based assay; assay type: functional, organism-based; conditions: Enterovirus C, 10220, HeLa; method in brief: as §1
Poliovirus 2 [19] = test: Antiviral activity against Human poliovirus 2 10228 infected in human HeLa cells assessed as reduction in virus-induced cytopathic effect after 72 hrs by crystal violet staining-based assay; assay type: functional, organism-based; conditions: Enterovirus C, 10228, HeLa; method in brief: as §1
Poliovirus 2 [20] = test: Antiviral activity against Human poliovirus 2 10230 infected in human HeLa cells assessed as reduction in virus-induced cytopathic effect after 72 hrs by crystal violet staining-based assay; assay type: functional, organism-based; conditions: Enterovirus C, 10230, HeLa; method in brief: as §1
Poliovirus 2 [21] = test: Antiviral activity against Human poliovirus 2 10234 infected in human HeLa cells assessed as reduction in virus-induced cytopathic effect after 72 hrs by crystal violet staining-based assay; assay type: functional, organism-based; conditions: Enterovirus C, 10234, HeLa; method in brief: as §1
Poliovirus 3 [22] = test: Antiviral activity against Human poliovirus 3 10804 infected in human HeLa cells assessed as reduction in virus-induced cytopathic effect after 72 hrs by crystal violet staining-based assay; assay type: functional, organism-based; conditions: Enterovirus C, 10804, HeLa; method in brief: as §1
Poliovirus 2 [23] = test: Antiviral activity against Human poliovirus 2 Lansing infected in human HeLa cells assessed as reduction in virus-induced cytopathic effect after 72 hrs by crystal violet staining-based assay; assay type: functional, organism-based; conditions: Enterovirus C; method in brief: as §1
Poliovirus 1 [24] = test: Antiviral activity against Human poliovirus 1 Sabin 1 infected in human HeLa cells assessed as reduction in virus-induced cytopathic effect after 72 hrs by crystal violet staining-based assay; assay type: functional, organism-based; conditions: Enterovirus C, Sabin 1, HeLa; method in brief: as §1
Poliovirus 2 [25] = test: Antiviral activity against Human poliovirus 2 Sabin 2 infected in human HeLa cells assessed as reduction in virus-induced cytopathic effect after 72 hrs by crystal violet staining-based assay; assay type: functional, organism-based; conditions: Enterovirus C, Sabin 2, HeLa; method in brief: as §1
Poliovirus 3 [26] = test: Antiviral activity against Human poliovirus 3 Sabin 3 infected in human HeLa cells assessed as reduction in virus-induced cytopathic effect after 72 hrs by crystal violet staining-based assay; assay type: functional, organism-based; conditions: Enterovirus C, Sabin 3, HeLa; method in brief: as §1
[27] = Cytotoxicity against human HeLa cells after 72 hrs by ATP-bioluminescence cell viability assay; assay type: cell-based
Method in brief: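 Luminescent ATP cell-viability read-out on HeLa cells with compound only, run under conditions similar to the cytopathic-effect assay (72 h, 37°C). Signal was compared with cell-only wells. CC50 was derived from the titration curves.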

[28] = Therapeutic ratio of CC50 for human HeLa cells to EC50 for Poliovirus Sabin 2 infected in human HeLa cells; assay type: toxicity, cell-based; conditions: read-out: Ratio CC50/EC50

Compound | EC50 (Poliovirus 3 [1]) [nM] | EC50 (Poliovirus 1 [2]) [nM] | EC50 (Poliovirus 1 [3]) [nM] | EC50 (Poliovirus 1 [4]) [nM] | EC50 (Poliovirus 1 [5]) [nM] | EC50 (Poliovirus 1 [6]) [nM] | EC50 (Poliovirus 1 [7]) [nM] | EC50 (Poliovirus 1 [8]) [nM] | EC50 (Poliovirus 1 [9]) [nM] | EC50 (Poliovirus 1 [10]) [nM] | EC50 (Poliovirus 1 [11]) [nM] | EC50 (Poliovirus 1 [12]) [nM] | EC50 (Poliovirus 1 [13]) [nM] | EC50 (Poliovirus 1 [14]) [nM] | EC50 (Poliovirus 1 [15]) [nM] | EC50 (Poliovirus 1 [16]) [nM] | EC50 (Poliovirus 2 [17]) [nM] | EC50 (Poliovirus 2 [18]) [nM] | EC50 (Poliovirus 2 [19]) [nM] | EC50 (Poliovirus 2 [20]) [nM] | other results
Cc1ccc(C(=O)CCCCOc2ccc(C3=NCCO3)cc2)s1 | 367 | 60 | 48700 | > 100000 | 7220 | 8410 | 7890 | 70 | 35700 | 4610 | 5750 | 2100 | 940 | 3620 | 3170 | 37900 | 30 | 40 | 10100 | 100 | EC50 (Poliovirus 2 [21]): 30 nM; EC50 (Poliovirus 3 [22]): > 100000 nM; EC50 (Poliovirus 2 [23]): 590 nM; EC50 (Poliovirus 1 [24]): 12500 nM; EC50 (Poliovirus 2 [25]): 30 nM; EC50 (Poliovirus 3 [26]): 320 nM; CC50 at 72 h [27]: > 50000 nM; selectivity ratio [28]: > 1670
Cc1ccc(C(=O)CCC/C=C/c2ccc(C3=NCCO3)cc2)s1 | 53 | 34 | 1260 | 780 | 2300 | 580 | 1130 | 20 | 810 | 400 | 280 | 190 | 220 | 270 | 370 | 20 | 30 | 20 | 500 | 30 | EC50 (Poliovirus 2 [21]): 20 nM; EC50 (Poliovirus 3 [22]): 20 nM; EC50 (Poliovirus 2 [23]): 60 nM; EC50 (Poliovirus 1 [24]): 340 nM; EC50 (Poliovirus 2 [25]): 30 nM; EC50 (Poliovirus 3 [26]): 50 nM; CC50 at 72 h [27]: > 50000 nM; selectivity ratio [28]: > 1850
Cc1ccc(C(=O)CCCCSc2ccc(C3=NCCO3)cc2)s1 | 330 | 2030 | 2000 | > 10000 | 6230 | 7430 | 4900 | 3730 | > 10000 | 8470 | 6470 | 7470 | 5630 | 8470 | 8070 | 8200 | 1200 | 1000 | 9100 | 5330 | EC50 (Poliovirus 2 [21]): 2470 nM; EC50 (Poliovirus 3 [22]): 440 nM; EC50 (Poliovirus 2 [23]): 2270 nM; EC50 (Poliovirus 1 [24]): 700 nM; EC50 (Poliovirus 2 [25]): 160 nM; EC50 (Poliovirus 3 [26]): 330 nM; CC50 at 72 h [27]: 20000 nM; selectivity ratio [28]: 146
